Source: ChEMBL document CHEMBL4602706, “Natural Product Evodiamine with Borate Trigger Unit: Discovery of Potent Antitumor Agents against Colon Cancer” (ACS Med Chem Lett, 2020)
Activity calls are given as the source filed them. The calls are words filed in the database; no cut-off is given here.

How the values were obtained:
MCF7 = assay: Antiproliferative activity against human MCF7 cells incubated for 72 hrs by CCK8 assay; type: functional, cell-based; settings: Homo sapiens, MCF7, 72 h; read-out: IC50
How it was run: (§1)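 HCT116, MCF-7 and A549 human cancer cell lines; antiproliferative activity read out by CCK8 assay. Evodiamine derivatives and camptothecin served as positive controls.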

HCT-116 [1] = assay: Induction of cell cycle arrest in human HCT116 cells assessed as accumulation at G2 phase at 0.4 uM incubated for 24 hrs by propidium iodide staining based flow cytometry (reference value: 18.51 to 20.82%); type: functional
[2] = target: T1, DNA topoisomerase 1 (Homo sapiens) (UniProt P11387); assay: Inhibition of Top1 (unknown origin) at 125 uM using supercoiled pBR322 plasmid DNA as substrate incubated for 15 mins by PI staining based agarose gel electrophoresis analysis
T1 sequence (whole entry): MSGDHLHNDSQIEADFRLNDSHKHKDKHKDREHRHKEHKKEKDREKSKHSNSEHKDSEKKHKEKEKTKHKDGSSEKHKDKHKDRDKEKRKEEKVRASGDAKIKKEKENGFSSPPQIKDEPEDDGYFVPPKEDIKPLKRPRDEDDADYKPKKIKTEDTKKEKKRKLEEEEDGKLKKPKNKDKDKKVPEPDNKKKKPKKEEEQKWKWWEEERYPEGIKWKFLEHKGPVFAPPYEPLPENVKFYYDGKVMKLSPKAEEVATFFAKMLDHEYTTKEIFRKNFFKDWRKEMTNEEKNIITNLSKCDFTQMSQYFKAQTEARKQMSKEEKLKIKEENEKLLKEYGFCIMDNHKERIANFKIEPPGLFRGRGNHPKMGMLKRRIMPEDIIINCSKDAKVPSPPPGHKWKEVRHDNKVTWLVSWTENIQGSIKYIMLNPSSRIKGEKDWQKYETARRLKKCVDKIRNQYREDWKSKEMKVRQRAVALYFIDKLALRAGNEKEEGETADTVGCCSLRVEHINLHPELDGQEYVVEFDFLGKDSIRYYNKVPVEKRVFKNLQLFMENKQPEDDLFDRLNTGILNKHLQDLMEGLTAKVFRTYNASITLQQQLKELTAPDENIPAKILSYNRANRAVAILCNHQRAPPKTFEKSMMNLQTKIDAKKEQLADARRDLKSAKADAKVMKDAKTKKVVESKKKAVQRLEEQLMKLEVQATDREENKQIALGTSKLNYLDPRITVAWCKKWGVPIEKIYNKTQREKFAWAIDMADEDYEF
How it was run: (§2)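 Top1 inhibition tested at 500, 250 and 125 μM, and over 27.9 to 250 μM for selected compounds.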

HCT-116 [3] = assay: Induction of apoptosis in human HCT116 cells incubated for 48 hrs by AnnexinV-FITC/PI staining based flow cytometric analysis; type: functional, cell-based
HCT-116 [4] = assay: Induction of cell cycle arrest in human HCT116 cells assessed as accumulation at G1 phase at 0.2 uM incubated for 24 hrs by propidium iodide staining based flow cytometry (reference value: 38.49 to 51.18%); type: functional
[5] = Drug metabolism in PBS buffer assessed as H2O2-mediated 3-Fluoro-10-hydroxy-14-methyl-8,13,13b,14-tetrahydro-7H-indolo[2',3':3,4]pyrido[2,1-b]quinazolin-5-one release rate at pH 7.4 incubated for 8 hrs in presence of 0.05 mM H2O2 by HPLC analysis; type: physicochemical; settings: pH 7.4, 8 h
How it was run: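 Release of the parent compound after treatment with H2O2 at varied concentrations, including 0.05 mM, in PBS pH 7.4. Analysed by HPLC.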

[6] = Metabolic stability in mouse liver microsomes assessed as half life at 1 uM preincubated with compound followed by NADPH addition measured upto 45 mins by LC-MS/MS analysis; type: ADME, Microsome
How it was run: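 In vitro stability in liver microsomes; terminal half-life determined.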

HCT-116 [7] = assay: Antiproliferative activity against human HCT116 cells incubated for 72 hrs by CCK8 assay; type: functional, cell-based; settings: Homo sapiens, HCT-116, 72 h; read-out: IC50; how it was run: as §1
HCT-116 [8] = assay: Induction of apoptosis in human HCT116 cells assessed as apoptotic cells at 0.05 uM incubated for 48 hrs by AnnexinV-FITC/PI staining based flow cytometric analysis (reference value: 6.25 to 8.23%); type: functional
How it was run: (§3)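 HCT116 cells exposed to 0.05, 0.2 or 0.4 μM for 48 h. Apoptotic cells quantified by flow cytometry, n = 3.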

HCT-116 [9] = assay: Induction of cell cycle arrest in human HCT116 cells assessed as accumulation at G1 phase at 0.05 uM incubated for 24 hrs by propidium iodide staining based flow cytometry (reference value: 38.49 to 51.18%); type: functional
[10] = target: T2, DNA topoisomerase II (Homo sapiens) (UniProt P11388+Q02880); assay: Inhibition of Top2 (unknown origin) at 50 uM using supercoiled pBR322 plasmid DNA as substrate incubated for 30 mins by PI staining based agarose gel electrophoresis analysis; type: protein assay
HCT-116 [11] = assay: Induction of cell cycle arrest in human HCT116 cells assessed as accumulation at G1 phase at 0.4 uM incubated for 24 hrs by propidium iodide staining based flow cytometry (reference value: 38.49 to 51.18%); type: functional
HCT-116 [12] = assay: Induction of cell cycle arrest in human HCT116 cells assessed as accumulation at G2 phase at 0.2 uM incubated for 24 hrs by propidium iodide staining based flow cytometry (reference value: 18.51 to 20.82%); type: functional
HCT-116 [13] = assay: Induction of apoptosis in human HCT116 cells assessed as apoptotic cells at 0.2 uM incubated for 48 hrs by AnnexinV-FITC/PI staining based flow cytometric analysis (reference value: 6.25 to 8.23%); type: functional; how it was run: as §3
[14] = target: T1, DNA topoisomerase 1 (Homo sapiens); assay: Inhibition of Top1 (unknown origin) at 500 uM using supercoiled pBR322 plasmid DNA as substrate incubated for 15 mins by PI staining based agarose gel electrophoresis analysis; how it was run: as §2
[15] = target: T1, DNA topoisomerase 1 (Homo sapiens); assay: Inhibition of Top1 (unknown origin) at 83.3 uM using supercoiled pBR322 plasmid DNA as substrate incubated for 15 mins by PI staining based agarose gel electrophoresis analysis
[16] = target: T2, DNA topoisomerase II (Homo sapiens); assay: Inhibition of Top2 (unknown origin) using supercoiled pBR322 plasmid as substrate incubated for 30 mins by PI staining based agarose gel electrophoresis analysis; type: protein assay
A549 = assay: Antiproliferative activity against human A549 cells incubated for 72 hrs by CCK8 assay; type: functional, cell-based; settings: Homo sapiens, A549, 72 h; read-out: IC50; how it was run: as §1
HCT-116 [17] = assay: Induction of cell cycle arrest in human HCT116 cells assessed as accumulation at S phase at 0.4 uM incubated for 24 hrs by propidium iodide staining based flow cytometry (reference value: 30.31 to 40.69%); type: functional
HCT-116 [18] = assay: Induction of apoptosis in human HCT116 cells assessed as apoptotic cells at 0.4 uM incubated for 48 hrs by AnnexinV-FITC/PI staining based flow cytometric analysis (reference value: 6.25 to 8.23%); type: functional; how it was run: as §3
[19] = Drug metabolism in human HCT116 cells assessed as 3-Fluoro-10-hydroxy-14-methyl-8,13,13b,14-tetrahydro-7H-indolo[2',3':3,4]pyrido[2,1-b]quinazolin-5-one release by measuring parent compound retention time incubated for 8 hrs by UPLC-QTOF/MS analysis; type: ADME, cell-based; settings: hct-116, 8 h
How it was run: (§4)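 Compounds incubated with HCT116 cells; culture media analysed by HPLC after 8, 48 and 72 h. Relative release rate taken from relative peak areas; parent and product identified by retention time.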

HCT-116 [20] = assay: Induction of cell cycle arrest in human HCT116 cells assessed as accumulation at S phase at 0.2 uM incubated for 24 hrs by propidium iodide staining based flow cytometry (reference value: 30.31 to 40.69%); type: functional
[21] = Drug metabolism in human HCT116 cells assessed as 3-Fluoro-10-hydroxy-14-methyl-8,13,13b,14-tetrahydro-7H-indolo[2',3':3,4]pyrido[2,1-b]quinazolin-5-one release at 0.2 mM by UPLC-QTOF/MS analysis relative to control; type: ADME, cell-based; settings: hct-116, 200 µM, TDE = time-dependent effect
HCT-116 [22] = assay: Induction of cell cycle arrest in human HCT116 cells assessed as accumulation at G2 phase at 0.05 uM incubated for 24 hrs by propidium iodide staining based flow cytometry (reference value: 18.51 to 20.82%); type: functional
HCT-116 [23] = assay: Induction of cell cycle arrest in human HCT116 cells assessed as accumulation at S phase at 0.05 uM incubated for 24 hrs by propidium iodide staining based flow cytometry (reference value: 30.31 to 40.69%); type: functional
[24] = Inhibition of porcine brain tubulin polymerization measured at 1 min interval for 15 to 30 mins by spectrophotometric method; parameters: species or system Sus scrofa
HCT-116 [25] = assay: Antitumour activity against human HCT116 cells xenografted in nude mouse assessed as tumour growth inhibition at 0.5 mg/kg, ip qd measured every two days for 21 days by caliper method relative to control; type: functional; settings: HCT-116, ip, read-out: TGI
[26] = Toxicity in nude mouse xenografted with human HCT116 cells assessed as change in body weight at 0.5 mg/kg, ip qd measured every two days for 21 days; type: organism-based, HCT-116; settings: in vivo, 504 h
[27] = Drug metabolism in human HCT116 cells assessed as 3-Fluoro-10-hydroxy-14-methyl-8,13,13b,14-tetrahydro-7H-indolo[2',3':3,4]pyrido[2,1-b]quinazolin-5-one release by measuring retention time incubated for 8 hrs by UPLC-QTOF/MS analysis; type: ADME, cell-based; settings: hct-116, 8 h; how it was run: as §4
[28] = Toxicity in nude mouse xenografted with human HCT116 cells assessed as change in body weight at 10 mg/kg, ip bid measured every two days for 21 days; type: organism-based, HCT-116; settings: in vivo, 504 h
How it was run: (§5)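 HCT116 xenograft in mice. Dosing 10 mg/kg intraperitoneally over 21 consecutive days; tumour growth inhibition and body weight followed. Mean ± SEM, Student's t test versus vehicle group.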

HCT-116 [29] = assay: Antitumour activity against human HCT116 cells xenografted in nude mouse assessed as tumour growth inhibition at 10 mg/kg, ip bid measured every two days for 21 days by caliper method relative to control; type: functional; settings: HCT-116, ip, read-out: TGI; how it was run: as §5

Row | SMILES | IC50 (MCF7) | inhibition [2] | Drug metabolism [5] | half-life at 1 µM [6] | IC50 (HCT-116 [7]) | inhibition [10] | inhibition [14] | inhibition [15] | inhibition [16] | IC50 (A549) | Activity (HCT-116 [1]) | Activity (HCT-116 [3]) | Activity (HCT-116 [4]) | Activity (HCT-116 [8]) | Activity (HCT-116 [9]) | Activity (HCT-116 [11]) | Activity (HCT-116 [12]) | Activity (HCT-116 [13]) | Activity (HCT-116 [17]) | Activity (HCT-116 [18]) | other results
1 | CN1c2ccc(F)cc2C(=O)N2CCc3c([nH]c4ccc(OC(=O)OCc5ccc(B(O)O)cc5)cc34)C21 (stereo not drawn) | 32 nM | Active | Dose-dependent effect | 0.74 min | 41 nM | Active | Active | Active | Active | 44 nM | 51.23% | Dose-dependent effect | 7.6% | 44.4% | 14.09% | 5.41% | 43.45% | 54.28% | 43.36% | 64.47% | Retention_time [19]: 8.6 min; Activity (HCT-116 [20]): 48.96%; Drug metabolism [21]: Tde; Activity (HCT-116 [22]): 29.47%; Activity (HCT-116 [23]): 56.44%
2 | CN1c2ccccc2C(=O)N2CCc3c([nH]c4ccc(OC(=O)OCc5ccc(B(O)O)cc5)cc34)C21 (stereo not drawn) | 140 nM | Active |  |  | 52 nM | Active | Active |  |  | 130 nM |  |  |  |  |  |  |  |  |  |  | IC50 [24]: 25700 nM
3 | CC[C@@]1(O)C(=O)OCc2c1cc1n(c2=O)Cc2cc3c(CN(C)C)c(O)ccc3nc2-1 [TOPOTECAN] |  |  |  |  |  |  |  |  |  |  |  |  |  |  |  |  |  |  |  |  | inhibition in vivo at 0.5 mg/kg (HCT-116 [25]): 68.8%; Activity [26]: Toxic
4 | CN1c2ccc(F)cc2C(=O)N2CCc3c([nH]c4ccc(O)cc34)C21 (stereo not drawn) | 31 nM |  |  | 3.69 min | 27 nM |  | Active |  |  | 29 nM |  |  |  |  |  |  |  |  |  |  | Retention_time [27]: 7.3 min

Further compounds by falling IC50 (MCF7), results first:

Row | IC50 (MCF7) | inhibition [2] | Drug metabolism [5] | half-life at 1 µM [6] | IC50 (HCT-116 [7]) | inhibition [10] | inhibition [14] | inhibition [15] | inhibition [16] | IC50 (A549) | SMILES | Activity (HCT-116 [1]) | Activity (HCT-116 [3]) | Activity (HCT-116 [4]) | Activity (HCT-116 [8]) | Activity (HCT-116 [9]) | Activity (HCT-116 [11]) | Activity (HCT-116 [12]) | Activity (HCT-116 [13]) | Activity (HCT-116 [17]) | Activity (HCT-116 [18]) | other results
5 | 59 nM | Active |  |  | 83 nM |  | Active |  | Active | 73 nM | CN1c2ccc(F)cc2C(=O)N2CCc3c([nH]c4ccc(OCc5ccc(B(O)O)cc5)cc34)C21 (stereo not drawn) |  |  |  |  |  |  |  |  |  |  | 
6 | 33 nM | Active | Dose-dependent effect | 8.36 min | 16 nM | Active | Active | Active | Active | 37 nM | CN1c2ccc(F)cc2C(=O)N2CCc3c([nH]c4ccc(OC(=O)OCc5ccc(B6OC(C)(C)C(C)(C)O6)cc5)cc34)C21 (stereo not drawn) | 56.25% | Dose-dependent effect | 8.82% | 41.28 - 42.28% | 34.32% | 4.95% | 45.49% | 55.64% | 38.8% | 61.73% | Activity [28]: Non-Toxic; inhibition in vivo at 10 mg/kg (HCT-116 [29]): 64.4%; Retention_time [19]: 11.4 min; Activity (HCT-116 [20]): 45.69%; Drug metabolism [21]: Tde; Activity (HCT-116 [22]): 26.88%; Activity (HCT-116 [23]): 38.8%
